Only some compounds are listed: those with a hit (about 2.6% of all), similar ones and a draw of the others.
F508del corr: F508del CFTR correction, initial screen, CFBE line, single point; activity (quench increase), % at 7.58 µM; AID 720511, 2013; CFBE cells, YFP halide quenching; stimulated with forskolin plus potentiator P3; % fluorescence drop versus neutral controls; 350,000 compounds, 0.36% hits;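 active = mean added fluorescence quench of at least 8% versus neutral control, with both replicates also reaching 8%; inconclusive = only one of the mean or replicate conditions met; inactive = mean below 8% and not both replicates reaching 8%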;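 note: cells transiently co-express mutant CFTR-F508del with the halide-sensitive YFP; corrector assay measuring rescue of mutant channel to the surface after 24 h compound exposure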
GSIS activator: GLuc luminescence reporter in INS-1E cells, primary screen for activators of glucose-dependent secretion of insulin; INS-1E GLuc reporter insulin secretion, 2-3 h; activation, % at 16.6 µM; 370,000 compounds, 0.61% hits;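 active = lowest replicate activation of at least 40%, so every replicate reaches that level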;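 note: 0% = median of neutral control wells and 100% = median of IBMX positive control wells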
DENV2 CPE: inhibitors of DENV2 cytopathic effect, primary screen, cell-based, plate reader, single concentration. 350,000 compounds, 1.7% hits. CPE inhibition, % at 9.99 µM. DENV2-infected cells, cytopathic effect rescue. AID 651640, 2012; in the data active = CPE inhibition above about 20%, passing the limit was not always enough; inconclusive = no clear call, values can overlap the other calls; tested in BHK-21 cells;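 note: 0% = median of neutral control wells and 100% = median of positive control wells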
E-sel inducer: E-selectin induction in HUVECs, primary screen, imaging, HUVEC, immunofluorescence imaging, single point; P16581; normalized: neutral wells 0, TNF-alpha wells 100; activation, % at 7.58 µM; 260,000 compounds, 0.37% hits; AID 686992, 2013;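 active = mean E-selectin-positive cell signal at least 10% of the positive control, reached in at least 60% of replicates, without over 20% cell loss; inconclusive = no rule given, readout overlaps actives, possibly toxicity-flagged; inactive = the rest, including those meeting only one limit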
Target sequence (P16581 whole entry, looked up): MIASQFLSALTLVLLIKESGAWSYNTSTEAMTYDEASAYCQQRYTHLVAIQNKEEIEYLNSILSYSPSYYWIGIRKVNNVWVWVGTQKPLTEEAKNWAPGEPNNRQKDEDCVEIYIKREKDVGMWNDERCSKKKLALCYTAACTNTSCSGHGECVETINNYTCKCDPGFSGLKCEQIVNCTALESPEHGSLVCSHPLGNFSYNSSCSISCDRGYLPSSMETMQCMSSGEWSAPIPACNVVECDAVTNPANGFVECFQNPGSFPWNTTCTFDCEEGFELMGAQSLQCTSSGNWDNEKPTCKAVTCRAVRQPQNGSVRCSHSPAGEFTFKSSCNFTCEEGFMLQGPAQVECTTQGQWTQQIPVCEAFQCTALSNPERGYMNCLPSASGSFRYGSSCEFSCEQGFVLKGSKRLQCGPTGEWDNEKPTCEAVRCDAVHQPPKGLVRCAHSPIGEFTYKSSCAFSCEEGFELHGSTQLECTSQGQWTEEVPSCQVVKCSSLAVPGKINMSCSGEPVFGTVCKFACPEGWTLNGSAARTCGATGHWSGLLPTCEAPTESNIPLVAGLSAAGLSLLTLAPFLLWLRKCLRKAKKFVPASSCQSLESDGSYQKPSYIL
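Read-out basis: % PE-positive cells; Test system: HUVEC primary endothelial cells; Technique: immunofluorescence imaging; Dosing: single-point compound dose.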
miR-122 sensor: miR-122 Renilla sensor signal increase in Huh7, primary screen, miR-122 inhibitor project, cell-based, single point, plate reader; Huh7 miR-122 Renilla luciferase sensor, 48 h; neutral wells = 0, positive control = 100; activation (reporter increase), % at 12.5 µM; 340,000 compounds, 0.3% hits; AID 602342, 2012;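 active = mean replicate activation score at least 90 and every replicate individually at or above 90; inconclusive = only one of the two criteria met; inactive = neither criterion met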;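 note: higher luciferase means less miR-122 activity so hits act as miR-122 inhibitors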
ERAP1 HTS inh: human ERAP1 aminopeptidase inhibitors, primary screen, biochemical, single point, plate reader; recombinant ERAP1, Leu-AMC fluorescence, 60 min; inhibition, % at 10.7 µM; AID 652197, 2013; 340,000 compounds, 0.15% hits;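 active = mean replicate inhibition of at least 30%, or all replicates individually reaching that 30% level; inactive = mean below 30% and not every replicate reaching it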;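 note: 0% = neutral control wells and 100% = L-leucinethiol positive control wells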
Active calls of the source: *; ? = inconclusive; . = no result given; ! = not active in a repeat; [ ] = dose if it differs, or a comment.

SMILES	F508del corr	GSIS activator	DENV2 CPE	E-sel inducer	miR-122 sensor	ERAP1 HTS inh
COCC(=O)Nc1ccc2c(c1)C(=O)N(C)[C@H]1CC[C@H](CC(=O)OC)O[C@@H]1CO2	3	14	11	0	.	-1
O=C(Cc1cccc(NC(=O)C2CCCN(C(=O)C3CC3)C2)c1)Nc1cccc(C(=O)N2CCCCC2)c1 (stereo not drawn)	1	-2	59*	0	6	5
CC(C)CC#Cc1ccc2c(c1)O[C@H](CN(C)Cc1cncnc1)[C@@H](C)CN([C@H](C)CO)S2(=O)=O	-4	-15	58*	-2	21[16.7 µM]	-2
COc1cccc(S(=O)(=O)N2C[C@@H]3N[C@H](C2)C3c2ccc(-c3cccc(C)c3)cc2)c1 (stereo partly drawn)	12*!	20	3	1	.	2
O=C(Nc1ccc(Cl)cc1)N[C@@H]1CC[C@H](CCNC(=O)c2ccccc2F)O[C@H]1CO	0	-18	-10	0	.	1
CC(C)NC(=O)Nc1ccc2c(c1)C(=O)N([C@@H](C)CO)C[C@H](C)[C@H](CN(C)Cc1ccc(C(F)(F)F)cc1)O2	3	17	6	51*	-7[16.7 µM]	1
O=C(O)/C=C\c1cccc(-n2nnnc2SCc2ccccc2F)c1	0	52*	-3	0	-2	-6
CO[C@H]1CN(C)C(=O)c2cc(NC(=O)NC(C)C)ccc2OC[C@H](C)N(C(=O)C2CCC2)C[C@@H]1C	-2	2	-7	0	.	.
COc1ccc([N+](=O)[O-])cc1NC(=O)/C=C/C(=O)O	.	4	66*	.	-1	0
Cc1[nH]c2c(ccc3cccnc32)c1C	2	-7	-2	0	-2	1
COCC(=O)N(C)C[C@@H]1Oc2ncc(-c3ccccc3C)cc2C(=O)N([C@H](C)CO)C[C@H]1C	1	13	10	0	-1[16.7 µM]	-2
O=C1CSC(c2ccccc2)N1c1ccc(F)cc1F (stereo not drawn)	0	48*	8	.	17	5
CNC(=O)C1CC(=O)N(c2ccc(OCC(=O)Nc3ccccc3)cc2)C1 (stereo not drawn)	10*	55*	0	0	-5	-64
COc1ccc([C@@H]2[C@@H](C)N(c3ccccc3)c3ccccc3C(=O)N2Cc2ccccc2)cc1	-2	-10	86*	0	-5	0
CNC(=O)C[C@@H]1CC[C@@H]2[C@H](COC[C@@H](O)CN2Cc2ccncc2)O1	-1	5	25*	0	1[16.7 µM]	2
CCc1cc2ccc(OC)cc2nc1SCC(=O)Nc1cc(C)on1	.	48*	.	.	2	.
O=C(Nc1ccc(NC(=O)c2cccs2)cc1)c1cccs1	0	-1	-6	.	-4	-3
CO[C@@H]1CN(C)C(=O)c2cc(NC(=O)C3CCOCC3)ccc2OC[C@@H](C)N(Cc2cccnc2)C[C@H]1C	-1	2	-1	0	.	.
Cc1noc(C)c1NC(=O)N[C@@H]1CC[C@@H](CCNC(=O)C2CCCCC2)O[C@@H]1CO	-3	5	-1	0	.	3
O=C(NCCCN1CCCC1=O)c1cccc(NS(=O)(=O)c2ccc(Br)cc2)c1	1	-7	12	1	-5	0
CCOc1ccc(CN2C(=O)c3ccccc3C2=O)cc1C(=O)Nc1nnc(SCC)s1	3	44*	.	1	-7	.
COc1cc(OC)cc(C(=O)OC/C(O)=C(\C#N)c2nc3ccccc3[nH]2)c1	1	7	60*	0	1	20
C[C@@H]1CN([C@@H](C)CO)C(=O)c2cc(NC(=O)CCC(F)(F)F)ccc2O[C@@H]1CN(C)CC1CCCCC1	0	0	22*	.	4[16.7 µM]	2
CN(C(=O)c1cccc(NC(=O)Cc2ccc(NC(=O)C3CCN(C(=O)C4CC4)CC3)cc2)c1)C1CCCC1	0	-13	47*	0	.	-1
C[C@H]1CN([C@@H](C)CO)C(=O)c2cccc(NC(=O)c3ccc(-c4nccs4)cc3)c2O[C@@H]1CN(C)S(=O)(=O)c1ccc(F)cc1	2	7	10	0	-9[16.7 µM]	-3
SMILES	F508del corr	GSIS activator	DENV2 CPE	E-sel inducer	miR-122 sensor	ERAP1 HTS inh
COc1cc2c(C#CCCO)c(-c3ccsc3)oc(=O)c2cc1OC	14*	15	2	0	-13	2
O=C(NC(=S)Nc1ccc(S(=O)(=O)NC2CCCCC2)cc1)c1cccs1	4	-7	-7	.	396*	-3
C[C@H](CO)N1C[C@H](C)[C@@H](CN(C)C(=O)c2ccccn2)Oc2ncc(-c3ccccc3F)cc2C1=O	-4	12	21*	0	2[16.7 µM]	0
C[C@@H]1CN([C@H](C)CO)C(=O)Cc2cc(NS(C)(=O)=O)ccc2O[C@H]1CN(C)C(=O)Nc1ccc2c(c1)OCO2	-4	4	-10	-3	10[16.7 µM]	4
O=C(NCC1OCCc2ccccc21)c1ccc(NC(=O)c2ccc(Cl)cc2)cc1 (stereo not drawn)	.	249*	.	.	-5	.
CC(C)CC(=O)Nc1nnc(SCC(=O)NC2CCCC2)s1	0	121*	19	0	-3	0
Cc1ccc(C)c(OCC(=O)Nc2nonc2NC(=O)COc2cc(C)ccc2C)c1	.	129*	.	.	-29	.
Cc1noc(C)c1S(=O)(=O)N(C)C[C@H]1OCCCC[C@H](C)Oc2ccc(NC(=O)Nc3ccc4c(c3)OCO4)cc2C(=O)N([C@@H](C)CO)C[C@@H]1C	3	-2	3	0	-8[16.7 µM]	.
COc1cccc(C(=O)Nc2ccc3c(c2)C(=O)N(C)C[C@H](OC)[C@H](C)CN(C)[C@@H](C)CO3)c1	3	-7	2	0	-12[16.7 µM]	-1
Cc1ccc(CS(=O)Cc2ccc(C(=O)NCCc3ccccc3)o2)cc1 (stereo not drawn)	-1	5	-2	0	.	-2
COc1cccc(-c2cnc3cccnn23)c1	-4	25	9	0	-1	14
COCC(=O)N(C[C@@H]1[C@@H](c2ccccc2)[C@@H](CO)N1C(=O)NC(C)C)C(C)C	2	6	-5	4	17[16.7 µM]	2
NC(=O)C[N+]1(CC#CC(O)(c2ccccc2)c2ccccc2)CCCC1	1	3	5	0	-3	47*
COc1ccc(N2CCc3c(C)nc4c(OC)cccc4c32)cc1	?	-4	0	4	.	20
NC(=O)C1CCN(c2nc(-c3ccccc3N)cs2)CC1	-2	29	.	1	5	.
C[C@H](CO)N1C[C@H](C)[C@@H](CN(C)Cc2ccccc2)OCCCC[C@H](C)Oc2ccc(NC(=O)Nc3ccc(F)cc3)cc2C1=O	1	-17	-7	0	-4[16.7 µM]	1
CCC(=O)N1CC[C@@H]2[C@H]1c1cc(C#Cc3cccc(F)c3)ccc1N(C)[C@H]2CO	1	2	127*	1	5[16.7 µM]	0
CS(=O)(=O)N1C[C@@H]2N[C@H](C1)[C@@H]2c1ccc(-c2ccccc2)cc1	7	13	100*	0	.	.
Cc1ccc(-n2c(SCC(=O)N3CCOCC3)nc(O)cc2=O)cc1	0	4	69*	0	.	4
O=C(CN1C(=O)NC2(CCCCC2)C1=O)Nc1ccc(F)cc1	5	-17	-1	1	.	6
O=C(O)c1ccccc1/C=N/NC(=S)NC1CCCCC1	1	75*	-6	0	31	-1

Screening data deposited in PubChem BioAssay by Broad Institute.
